The text below walks through data of ChEMBL document CHEMBL1139324, “Chemical modification and biological evaluation of new semisynthetic derivatives of 28,29-Didehydronystatin A1 (S44HP), a genetically engineered antifungal polyene macrolide antibiotic” (J Med Chem, 2009).

The structures appear in SMILES notation. In brackets after ≈: the same amount, converted by molar mass. Bounds are passed on as bounds.

Type in all cases: functional
Test [1] deals with Aspergillus niger. The test is described as follows: Antifungal activity against Aspergillus niger ATCC 16404 after 48 hrs by broth microdilution method. The note with it: ATCC 16404, 48 h. Summed up:
(§1)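 Susceptibility of filamentous fungi (molds) by broth microdilution per NCCLS M38-A in 96-well microplates. The MIC is read as the lowest inhibitory concentration. It is given as one number when replicate data fully agreed.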
For orientation: Dilution methods test growth across graded concentrations, often in twofold steps.

In test [2] the test system is Vanrija humicola. The test is described as follows: Antifungal activity against Cryptococcus humicolus ATCC 9949 after 48 hrs by broth microdilution method. The note with it: ATCC 9949, 48 h. In outline: (§2)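 Yeast susceptibility by broth microdilution per NCCLS M27-A in 96-well plates. MIC is the lowest concentration inhibiting growth. Where repeat runs fully coincided, a single value is reported.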

The test system of test [3] is Fusarium oxysporum. In words: Antifungal activity against Fusarium oxysporum VKM F-140 after 48 hrs by broth microdilution method. Summed up: as §1
The subject of test [4] is Candida albicans. The test is described as follows: Antifungal activity against Candida albicans ATCC 14053 after 48 hrs by broth microdilution method. The conditions noted are these: ATCC 14053, 48 h. Summed up:
as §2

In general, MIC refers to the smallest concentration in the dilution series that meets the test's criterion for growth inhibition. A high value points to a less susceptible organism. As to `COC(=O)[C@@H](NC(=O)[C@H]1[C@@H]2C[C@@H](O[C@H]3O[C@@H](C)[C@H](O)[C@@H](N)[C@H]3O)/C=C/C=C/C=C/C=C/C=C/C=C/C=C/[C@H](C)[C@@H](O)[C@@H](C)[C@H](C)OC(=O)C[C@H](O)C[C@H](O)C[C@H](O)CC[C@@H](O)[C@H](O)C[C@](O)(C[C@@H]1O)O2)C(C)C`, the MIC in test [1] turned out to be 4 µg/mL (≈ 3.86 µM); in test [2], 2 µg/mL (≈ 1.93 µM); in test [3] it was 8 µg/mL (≈ 7.71 µM); in test [4], 2 µg/mL (≈ 1.93 µM).

As to `C[C@@H]1[C@H](O)[C@@H](C)/C=C/C=C/C=C/C=C/C=C/C=C/C=C/[C@H](O[C@H]2O[C@@H](C)[C@H](O)[C@@H](N)[C@H]2O)C[C@@H]2O[C@](O)(C[C@@H](O)[C@H](O)CC[C@@H](O)C[C@@H](O)C[C@@H](O)CC(=O)O[C@H]1C)C[C@H](O)[C@H]2C(=O)NC(C)(CO)CO`, the MIC worked out at 4 µg/mL (≈ 3.96 µM) in test [1], 4 µg/mL (≈ 3.96 µM) in test [2], 16 µg/mL (≈ 15.8 µM) in test [3] and 4 µg/mL (≈ 3.96 µM) in test [4].

As to `C[C@@H]1[C@H](O)[C@@H](C)/C=C/C=C/C=C/C=C/C=C/C=C/C=C/[C@H](O[C@H]2O[C@@H](C)[C@H](O)[C@@H](N)[C@H]2O)C[C@@H]2O[C@](O)(C[C@@H](O)[C@H](O)CC[C@@H](O)C[C@@H](O)C[C@@H](O)CC(=O)O[C@H]1C)C[C@H](O)[C@H]2C(=O)NC1C2CC3CC(C2)CC1C3` (some centres not stated), the MIC came to 4 µg/mL (≈ 3.78 µM) in test [1], 4 µg/mL (≈ 3.78 µM) in test [2], 8 µg/mL (≈ 7.57 µM) in test [3] and 4 µg/mL (≈ 3.78 µM) in test [4].

Consider `COC(=O)[C@H](C)NC(=O)[C@H]1[C@@H]2C[C@@H](O[C@H]3O[C@@H](C)[C@H](O)[C@@H](N)[C@H]3O)/C=C/C=C/C=C/C=C/C=C/C=C/C=C/[C@H](C)[C@@H](O)[C@@H](C)[C@H](C)OC(=O)C[C@H](O)C[C@H](O)C[C@H](O)CC[C@@H](O)[C@H](O)C[C@](O)(C[C@@H]1O)O2`, for which the MIC in test [1] amounted to 4 µg/mL (≈ 3.96 µM); in test [2] it was 2 µg/mL (≈ 1.98 µM); in test [3] it was 8 µg/mL (≈ 7.93 µM); in test [4], 2 µg/mL (≈ 1.98 µM).

On to `C[C@@H]1[C@H](O)[C@@H](C)/C=C/C=C/C=C/C=C/C=C/C=C/C=C/[C@H](O[C@H]2O[C@@H](C)[C@H](O)[C@@H](NCc3ccc(N(C)C)cc3)[C@H]2O)C[C@@H]2O[C@](O)(C[C@@H](O)[C@H](O)CC[C@@H](O)C[C@@H](O)C[C@@H](O)CC(=O)O[C@H]1C)C[C@H](O)[C@H]2C(=O)O`, for which the minimal inhibitory concentration (MIC) in test [1] is 4 µg/mL (≈ 3.78 µM); in test [2], 2 µg/mL (≈ 1.89 µM); in test [3] it was over 16 µg/mL; in test [4], 2 µg/mL (≈ 1.89 µM).

`C[C@@H]1[C@H](O)[C@@H](C)/C=C/C=C/C=C/C=C/C=C/C=C/C=C/[C@H](O[C@H]2O[C@@H](C)[C@H](O)[C@@H](NCc3ccccc3S(=O)(=O)O)[C@H]2O)C[C@@H]2O[C@](O)(C[C@@H](O)[C@H](O)CC[C@@H](O)C[C@@H](O)C[C@@H](O)CC(=O)O[C@H]1C)C[C@H](O)[C@H]2C(=O)O`: the MIC in test [1] is 4 µg/mL (≈ 3.66 µM); in test [2], 4 µg/mL (≈ 3.66 µM); in test [3], over 16 µg/mL; in test [4] it was 4 µg/mL (≈ 3.66 µM).

For the molecule `C[C@@H]1[C@H](O)[C@@H](C)/C=C/C=C/C=C/C=C/C=C/C=C/C=C/[C@H](O[C@H]2O[C@@H](C)[C@H](O)[C@@H](N)[C@H]2O)C[C@@H]2O[C@](O)(C[C@@H](O)[C@H](O)CC[C@@H](O)C[C@@H](O)C[C@@H](O)CC(=O)O[C@H]1C)C[C@H](O)[C@H]2C(=O)N(C)CC(O)C(O)C(O)C(O)CO` (some centres not stated), the MIC in test [1] was 4 µg/mL (≈ 3.63 µM); in test [2], 4 µg/mL (≈ 3.63 µM); in test [3] it was over 16 µg/mL; in test [4], 4 µg/mL (≈ 3.63 µM).

Consider `C[C@@H]1[C@H](O)[C@@H](C)/C=C/C=C/C=C/C=C/C=C/C=C/C=C/[C@H](O[C@H]2O[C@@H](C)[C@H](O)[C@@H](NC(=O)C(N)CCCCN)[C@H]2O)C[C@@H]2O[C@](O)(C[C@@H](O)[C@H](O)CC[C@@H](O)C[C@@H](O)C[C@@H](O)CC(=O)O[C@H]1C)C[C@H](O)[C@H]2C(=O)O` (some centres not stated), for which the MIC in test [1] was 16 µg/mL (≈ 15.2 µM); in test [2], 8 µg/mL (≈ 7.6 µM); in test [3] it was over 16 µg/mL; in test [4], 8 µg/mL (≈ 7.6 µM).
